In ChEMBL document CHEMBL2157911, “Synthesis and biological evaluation of a series of podophyllotoxins derivatives as a class of potent antitubulin agents” (Bioorg Med Chem, 2012):

How the values were obtained:
[1] = system: SGC-7901; experiment: Cytotoxicity against human SGC7901 cells after 48 hrs; type: functional, cell-based; details: SGC-7901, 48 h
Outline: (§1)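 Cells were grown in RPMI 1640 with 10% fetal serum, 2 mM L-glutamine, […], penicillin and streptomycin. Log-phase cells were seeded, left 24 h at 37 °C/5% CO2 to attach, then exposed to 0–100 µM compound for 48 h (DMSO <0.1%), five wells per concentration.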

[2] = system: K562; experiment: Cytotoxicity against human K562 cells after 48 hrs; type: functional, cell-based; details: K562, 48 h; outline: as §1
[3] = system: HeLa; experiment: Cytotoxicity against human HeLa cells after 48 hrs; type: functional, cell-based; outline: as §1
[4] = system: HepG2; experiment: Cytotoxicity against human HepG2 cells after 48 hrs; type: functional, cell-based; details: HepG2, 48 h; outline: as §1
[5] = Inhibition of goat brain tubulin polymerization after 30 mins; set-up: species or system Capra hircus
Outline: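 Goat brain tubulin was purified by two polymerization–depolymerization cycles. Tubulin (10 µM) was incubated with compound at 0, 10, 20, 40 or 60 µM in buffer containing 20% glycerol and […] at 37 °C, then cooled to 0 °C. Assembly was followed turbidimetrically in a fluorescence plate reader.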

Row | SMILES | IC50 [1] [µM] | IC50 [2] [µM] | IC50 [3] [µM] | IC50 [4] [µM] | IC50 [5] [µM]
1 | CCCN(CCC)/C(CCO[C@@H]1c2cc3c(cc2[C@@H](c2cc(OC)c(OC)c(OC)c2)[C@H]2C(=O)OC[C@@H]21)OCO3)=N/S(C)(=O)=O | 2.87 | 2.96 | 2.63 | 2.14 | –
2 | COc1cc([C@@H]2c3cc4c(cc3[C@@H](OCC/C(=N\S(C)(=O)=O)NCc3ccccc3)[C@H]3COC(=O)[C@H]23)OCO4)cc(OC)c1OC | 19.2 | 12.1 | 11.2 | 17.9 | –
3 | COc1cc([C@@H]2c3cc4c(cc3[C@@H](OCC/C(=N\S(C)(=O)=O)N3CCCCC3)[C@H]3COC(=O)[C@H]23)OCO4)cc(OC)c1OC | 18.2 | 9.01 | 10.4 | 57.1 | –
4 | COc1cc([C@@H]2c3cc4c(cc3[C@@H](OCC/C(=N\S(C)(=O)=O)N3CCCC3)[C@H]3COC(=O)[C@H]23)OCO4)cc(OC)c1OC | 11.2 | 8.34 | 5.99 | 20.8 | –
5 | COc1cc([C@@H]2c3cc4c(cc3[C@@H](OCC/C(=N\S(C)(=O)=O)N(C3CCCCC3)C3CCCCC3)[C@H]3COC(=O)[C@H]23)OCO4)cc(OC)c1OC | 3.21 | 2.61 | 4.33 | 1.95 | –
6 | COc1cc([C@@H]2c3cc4c(cc3[C@@H](OCC/C(N)=N\S(C)(=O)=O)[C@H]3COC(=O)[C@H]23)OCO4)cc(OC)c1OC | 4.31 | 3.48 | 3.75 | 2.87 | –
7 | COc1cc([C@@H]2c3cc4c(cc3[C@@H](OCC/C(=N\S(C)(=O)=O)N(C)C)[C@H]3COC(=O)[C@H]23)OCO4)cc(OC)c1OC | 3.71 | 5.18 | 2.58 | 4.17 | –
8 | COc1cc2c(c(OC)c1OC)-c1ccc(OC)c(=O)cc1[C@@H](NC(C)=O)CC2 [COLCHICINE] | 0.05 | 0.55 | 0.1 | 0.02 | –
9 | COc1cc([C@@H]2c3cc4c(cc3[C@H](O)[C@H]3COC(=O)[C@H]23)OCO4)cc(OC)c1OC [PODOFILOX] | 0.34 | 4.51 | 0.14 | 0.51 | 24
